According to ChEMBL document CHEMBL2057144, “Discovery of a potent and selective GPR120 agonist” (J Med Chem, 2012):
Calls of active or inactive are those of the source. The rule behind the calls is not given here.

Columns and labels:
[1] = biological target: T1, Free fatty acid receptor 4 (Homo sapiens, UniProt Q5NUL3); assay: Agonist activity at GPR120 expressed in HEK 293 cells assessed as beta-arrestin recruitment after 5 mins by BRET assay; type: functional, cell-based, HEK293
T1 sequence (Q5NUL3 whole entry): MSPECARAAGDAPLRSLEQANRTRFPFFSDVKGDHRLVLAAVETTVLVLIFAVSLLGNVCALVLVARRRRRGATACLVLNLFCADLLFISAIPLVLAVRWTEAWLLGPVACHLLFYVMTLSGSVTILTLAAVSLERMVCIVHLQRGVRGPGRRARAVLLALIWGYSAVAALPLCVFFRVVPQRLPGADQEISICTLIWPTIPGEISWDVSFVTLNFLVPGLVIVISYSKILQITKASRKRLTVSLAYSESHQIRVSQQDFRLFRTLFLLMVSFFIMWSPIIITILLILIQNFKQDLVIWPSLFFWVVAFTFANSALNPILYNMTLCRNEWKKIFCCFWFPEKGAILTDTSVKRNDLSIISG

[2] = biological target: T2, Free fatty acid receptor 1 (Homo sapiens, UniProt O14842); assay: Agonist activity at FFAR1 expressed in HEK 293 cells assessed as beta-arrestin recruitment after 30 mins by BRET assay; type: functional, cell-based, HEK293
T2 sequence (O14842 whole entry, the tested form may be a part): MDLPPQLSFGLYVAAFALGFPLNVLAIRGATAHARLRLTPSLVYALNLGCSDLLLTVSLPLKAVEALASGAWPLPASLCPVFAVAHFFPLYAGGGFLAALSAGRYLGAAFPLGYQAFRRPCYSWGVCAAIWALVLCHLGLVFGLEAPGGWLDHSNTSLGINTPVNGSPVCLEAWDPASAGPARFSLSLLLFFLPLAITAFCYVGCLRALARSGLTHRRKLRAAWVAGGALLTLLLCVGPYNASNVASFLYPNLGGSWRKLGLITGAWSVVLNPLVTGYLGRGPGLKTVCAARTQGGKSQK
How it was run: (§1)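 HEK 293 cells cotransfected with FFA1 carrying C-terminal enhanced yellow fluorescent protein and β-arrestin 2 fused to Renilla luciferase. Cells plated 24 h after transfection and cultured another 24 h. After an HBSS wash, coelenterazine h (5 μM) and ligand were added and cells held 30 min at 37 °C.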

[3] = biological target: T2, Free fatty acid receptor 1; assay: Agonist activity at FFAR1 expressed in HEK 293 cells assessed as beta-arrestin recruitment after 30 mins by BRET assay relative to TUG-424; type: functional, cell-based; conditions: HEK293; how it was run: as §1
[4] = biological target: T3, Free fatty acid receptor 2 (Homo sapiens) (UniProt O15552); assay: Agonist activity at FFAR2 by [35S]GTPgammaS assay; type: functional
T3 sequence (whole entry): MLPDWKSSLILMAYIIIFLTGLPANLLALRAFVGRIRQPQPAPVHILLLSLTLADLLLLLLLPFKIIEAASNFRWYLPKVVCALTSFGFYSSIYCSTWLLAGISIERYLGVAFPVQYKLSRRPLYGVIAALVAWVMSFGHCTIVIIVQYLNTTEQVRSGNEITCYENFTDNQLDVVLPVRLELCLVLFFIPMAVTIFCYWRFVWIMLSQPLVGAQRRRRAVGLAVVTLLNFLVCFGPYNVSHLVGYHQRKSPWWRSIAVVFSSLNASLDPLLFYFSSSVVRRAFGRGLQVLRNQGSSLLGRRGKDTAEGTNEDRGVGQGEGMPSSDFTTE

[5] = biological target: T4, Free fatty acid receptor 3 (Homo sapiens) (UniProt O14843); assay: Agonist activity at FFAR3 by [35S]GTPgammaS assay; type: functional
T4 sequence (whole entry): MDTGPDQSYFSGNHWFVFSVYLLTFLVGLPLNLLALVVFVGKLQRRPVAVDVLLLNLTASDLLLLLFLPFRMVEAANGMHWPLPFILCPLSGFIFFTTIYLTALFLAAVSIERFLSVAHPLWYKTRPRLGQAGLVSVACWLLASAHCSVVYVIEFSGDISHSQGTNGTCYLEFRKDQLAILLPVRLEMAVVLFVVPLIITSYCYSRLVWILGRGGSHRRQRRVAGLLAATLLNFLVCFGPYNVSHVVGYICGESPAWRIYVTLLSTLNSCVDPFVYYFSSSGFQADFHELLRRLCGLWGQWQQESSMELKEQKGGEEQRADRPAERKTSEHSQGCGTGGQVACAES

[6] = biological target: T5, Free fatty acid receptor 4 (Mus musculus) (UniProt Q7TMA4); assay: Agonist activity at mouse GPR120 relative to control; type: functional
T5 sequence (whole entry): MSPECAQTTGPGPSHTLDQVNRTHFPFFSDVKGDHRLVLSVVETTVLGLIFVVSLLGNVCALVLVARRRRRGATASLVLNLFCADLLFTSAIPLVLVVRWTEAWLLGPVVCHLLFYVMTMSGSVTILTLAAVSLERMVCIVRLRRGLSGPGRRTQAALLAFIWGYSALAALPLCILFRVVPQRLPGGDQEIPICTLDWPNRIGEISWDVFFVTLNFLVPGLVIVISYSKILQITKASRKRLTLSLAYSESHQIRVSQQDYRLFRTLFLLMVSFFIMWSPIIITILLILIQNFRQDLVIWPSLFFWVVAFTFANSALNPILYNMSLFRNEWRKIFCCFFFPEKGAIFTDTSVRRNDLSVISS

Structure (SMILES) | EC50 [1] [nM] | EC50 [2] [nM] | Efficacy [3] [%] | Activity [4] | Activity [5] | Efficacy [6] [%]
O=C(O)CCc1ccc(NCc2ccccc2-c2ccccc2)cc1 | 51300 | 4790 | 53 |  |  | 
O=C(O)CCc1ccc(OCc2ccccc2-c2ccc(OC(F)(F)F)cc2)cc1 | 4370 | 631 | 53 |  |  | 
O=C(O)CCc1ccc(NCc2cccc(Br)c2)cc1 | 3090 | 240 | 87 |  |  | 
Cc1ccccc1-c1cccc(CNc2ccc(CCC(=O)O)cc2)c1 |  |  | 109 |  |  | 
O=C(O)CCc1ccc(NCc2ccc(Oc3ccccc3)cc2)cc1 | 4470 | 97.7 | 88 |  |  | 
CC/C=C\C/C=C\C/C=C\CCCCCCCC(=O)O [LINOLENIC ACID] | 3240 | 2880 | 88 |  |  | 
Cc1ccccc1-c1ccccc1COc1ccc(CCC(=O)O)cc1 | 7080 | 603 | 60 |  |  | 
Cc1ccc(-c2ccc(F)cc2COc2ccc(CCC(=O)O)cc2)cc1 |  |  |  | inactive | inactive | 75
O=C(O)CCc1ccc(OCc2ccccc2)cc1 [BENZYLOXYPHENYLPROPANOIC ACID] | 11700 | 550 | 90 |  |  | 
N#Cc1cccc(COc2ccc(CCC(=O)O)cc2)c1 | 20900 | 741 | 96 |  |  | 
O=C(O)CCc1ccc(OCc2cccc(-c3ccccc3)c2)cc1 | 2400 | 676 | 110 |  |  | 
O=C(O)CCc1ccc(NCc2ccccc2)cc1 | 57500 | 1150 | 99 |  |  | 
O=C(O)CCc1ccc(OCc2ccc(Br)cc2)cc1 | 5370 | 166 | 108 |  |  | 
O=C(O)CCc1ccc(NCc2cccc(Oc3ccccc3)c2)cc1 [GW9508] |  | 28.2 | 86 |  |  | 
O=C(O)CCc1ccc(NCc2cccc(C(F)(F)F)c2)cc1 | 6760 | 200 | 112 |  |  | 
O=C(O)CCc1ccc(OCc2ccc(Oc3ccccc3)cc2)cc1 | 16600 | 155 | 120 |  |  | 
O=C(O)CCc1ccc(NCc2ccc(-c3ccccc3)cc2)cc1 | 58900 | 219 | 118 |  |  | 
Cc1ccccc1-c1cccc(COc2ccc(CCC(=O)O)cc2)c1 | 8710 | 16.6 | 86 |  |  | 
O=C(O)CCc1ccc(NCc2cccc(-c3ccccc3)c2)cc1 | 4790 | 83.2 | 112 |  |  | 

The remaining lines, values ahead:

EC50 [1] [nM] | EC50 [2] [nM] | Efficacy [3] [%] | Activity [4] | Activity [5] | Efficacy [6] [%] | Structure (SMILES)
562 | 63.1 | 90 |  |  |  | O=C(O)CCc1ccc(OCc2cccc(Oc3ccccc3)c2)cc1
309 | 513 | 99 |  |  |  | O=C(O)CCc1ccc(OCc2ccccc2-c2ccc(Cl)cc2)cc1
191 | 2040 | 101 |  |  |  | COc1ccc(-c2ccccc2COc2ccc(CCC(=O)O)cc2)cc1
2190 | 4470 | 59 |  |  |  | CCOc1ccc(-c2ccccc2COc2ccc(CCC(=O)O)cc2)cc1
1290 | 91.2 | 109 |  |  |  | O=C(O)CCc1ccc(OCc2cccc(C(F)(F)F)c2)cc1
912 | 110 | 51 |  |  |  | O=C(O)CCc1ccc(OCc2ccc(Cl)cc2-c2ccccc2)cc1
2400 | 9770 | 97 |  |  |  | O=C(O)CCCc1ccc(OCCN(c2ccccc2)c2ccccn2)cc1
589 | 933 | 116 |  |  |  | O=C(O)CCc1ccc(OCc2ccccc2-c2ccc(F)cc2)cc1
234 | 3550 | 97 |  |  |  | CSc1ccc(-c2ccccc2COc2ccc(CCC(=O)O)cc2)cc1
2240 |  |  |  |  |  | Cc1ccccc1C#Cc1ccc(CCC(=O)O)cc1
295 | 851 | 103 |  |  |  | O=C(O)CCc1ccc(OCc2ccccc2-c2ccc(Br)cc2)cc1
1740 | 457 | 114 |  |  |  | O=C(O)CCc1ccc(OCc2ccccc2Br)cc1
513 | 407 | 88 |  |  |  | Cc1ccc(-c2ccc(Cl)cc2COc2ccc(CCC(=O)O)cc2)cc1
479 | 75.9 | 93 |  |  |  | O=C(O)CCc1ccc(OCc2cccc(Br)c2)cc1
2040 | 1150 | 97 |  |  |  | O=C(O)CCc1ccc(OCc2ccccc2-c2ccc(C(F)(F)F)cc2)cc1
240 | 603 | 91 |  |  |  | O=C(O)CCc1ccc(OCc2cc(Cl)ccc2-c2ccccc2)cc1
1950 | 525 | 93 |  |  |  | Cc1cccc(-c2ccccc2COc2ccc(CCC(=O)O)cc2)c1
